Measured values: ChEMBL document CHEMBL4152262, “Design, synthesis and evaluation of novel multi-target-directed ligands for treatment of Alzheimer's disease based on coumarin and lipoic acid scaffolds” (Eur J Med Chem, 2018)
pIC50: −log10 of the molar value. Activity calls are given as the source filed them. No cut-off for these calls is given here.

Columns and labels:
PC-12 [1] = experiment: Neuroprotection against H2O2-induced cell death in rat PC12 cells assessed as increase in cell viability preincubated for 3 hrs followed by H2O2 stimulation measured after 2 hrs by MTT assay; assay type: functional, cell-based
PC-12 [2] = experiment: Inhibition of H2O2-induced ROS generation in rat PC12 cells assessed as intracellular ROS level at 50 uM preincubated for 6 hrs followed by H2O2 addition measured after 18 hrs by DCFH-DA staining based fluorimetric method relative to control; assay type: functional; design: scale not given: the % may be the effect or the level left
In short: (§1)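 PC12 cells at 1×10^4/well in RPMI with 10% FBS and penicillin/streptomycin, 24 h at 37 °C, 5% CO2. Test samples (1, 5, 10, 50 µM; ≤0.5% DMSO) for 6 h, PBS wash, then H2O2 150 µM for 18 h. Loaded with 10 µM DCFH-DA for 30 min at 37 °C in the dark, washed twice. DCF fluorescence read at ex 485/em 528 nm as % of untreated control. Three independent experiments, mean ± SEM.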

[3] = Metal chelating activity assessed as compound-Mg2+ complex formation at 20 uM after 30 mins by UV-visible spectrophotometric analysis
In short: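 Compound (final 20 µM in methanol) mixed with metal salt (CuCl2, FeSO4, ZnCl2, AlCl3, MgCl2 or CaCl2, final 20 µM in methanol). After 30 min at room temperature, UV spectra recorded from 200 to 500 nm in 1-cm quartz cells on a dual-beam spectrophotometer.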

SH-SY5Y = experiment: Inhibition of amyloid beta (1 to 42) (unknown origin)-induced cell death in human SH-SY5Y cells assessed as cell viability at 10 uM preincubated for 3 hrs followed by amyloid beta (1 to 42) addition measured after 24 hrs by MTT assay relative to control; assay type: functional; conditions: read-out: Activity
In short: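 SH-SY5Y cells grown in DMEM with 10% FBS, 1% L-glutamine and antibiotics, seeded at 5×10^3/well. Pretreated 3 h with compound (10 or 50 µM), then Aβ1-42 10 µM added for 24 h. MTT, formazan dissolved in DMSO, A570. Viability as blank-corrected % of untreated control; three independent experiments, mean ± SEM.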

PC-12 [4] = experiment: Inhibition of H2O2-induced ROS generation in rat PC12 cells assessed as intracellular ROS level at 1 uM preincubated for 6 hrs followed by H2O2 addition measured after 18 hrs by DCFH-DA staining based fluorimetric method relative to control; assay type: functional; design: scale not given: the % may be the effect or the level left; in short: as §1
PC-12 [5] = experiment: Inhibition of H2O2-induced ROS generation in rat PC12 cells assessed as intracellular ROS level at 10 uM preincubated for 6 hrs followed by H2O2 addition measured after 18 hrs by DCFH-DA staining based fluorimetric method relative to control; assay type: functional; design: scale not given: the % may be the effect or the level left; in short: as §1
PC-12 [6] = experiment: Neuroprotection against H2O2-induced cell death in rat PC12 cells assessed as cell viability at 50 uM preincubated for 3 hrs followed by H2O2 stimulation measured after 2 hrs by MTT assay (reference value: 25.2 to 41.8%); assay type: functional; conditions: read-out: Activity
[7] = Inhibition of soybean 15-LOX assessed as reduction in conversion of linoleic acid to 13-hydroperoxylinoleic acid by spectrophotometric method; design: species or system Glycine max
In short: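 Soybean lipoxygenase type 1-B (final 167 U/mL) with compound (DMSO stock diluted in 0.1 M phosphate buffer pH 8) and linoleic acid (134 mM in ethanol) at room temperature. Formation of 13-hydroperoxylinoleic acid followed spectrophotometrically at 234 nm.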

With COc1ccc(-c2cc3ccc(OCCCn4cc(CNC(=O)CCCCC5CCSS5)nn4)cc3oc2=O)cc1OC (stereo not drawn) the Activity (PC-12 [1]) was “Dose-dependent effect”, the Activity (PC-12 [2]) was 91.6% and the Activity [3] was “inactive”. For the same molecule, the viability at 10 µM (SH-SY5Y) was 64.7%, the Activity (PC-12 [4]) was 88.84% and the Activity (PC-12 [5]) was 43.04%. The viability at 50 µM (PC-12 [6]) was 49.5% and the pIC50 [7] was < 4.00.
